The subject of one experiment is Salmonella typhimurium. The experiment can be described thus: Antibacterial activity against Salmonella typhimurium ATCC 6539. It counts as functional, Salmonella enterica subsp. enterica serovar Typhimurium. To be noted: Salmonella enterica. In a few lines: (§1)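 24 h growth-inhibition (MIC) assay. Final test concentration range was 50−3.13 μg/mL or 2.0−0.05 μg/mL depending on compound. Cefotaxime sodium served as positive control. Each experiment was repeated three times.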

For experiment [1], the target named is T1, Pancreatic triacylglycerol lipase (Sus scrofa, UniProt P00591).
T1 sequence (P00591 whole entry): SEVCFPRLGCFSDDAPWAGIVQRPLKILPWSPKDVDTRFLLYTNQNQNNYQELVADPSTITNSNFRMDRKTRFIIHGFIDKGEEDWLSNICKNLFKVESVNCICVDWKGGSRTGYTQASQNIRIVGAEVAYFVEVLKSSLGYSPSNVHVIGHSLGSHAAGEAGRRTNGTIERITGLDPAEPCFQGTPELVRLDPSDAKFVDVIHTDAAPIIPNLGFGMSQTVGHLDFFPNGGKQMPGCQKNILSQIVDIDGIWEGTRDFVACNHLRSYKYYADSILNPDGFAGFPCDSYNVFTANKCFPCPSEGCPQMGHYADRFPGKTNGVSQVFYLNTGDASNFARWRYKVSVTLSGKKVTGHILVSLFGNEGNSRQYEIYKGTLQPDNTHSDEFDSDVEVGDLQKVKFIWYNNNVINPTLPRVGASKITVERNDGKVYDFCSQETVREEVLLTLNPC
The experiment is described as follows: Inhibition of porcine pancreatic lipase using p-NPB as substrate pretreated for 15 mins followed by substrate addition measured after 15 mins by spectrophometric method.

The next experiment concerns Enterococcus faecalis. The experiment is described as follows: Antibacterial activity against Enterococcus faecalis ATCC 10541. It counts as functional. In a few lines:
as §1

The subject of another experiment is Staphylococcus aureus. The experiment is described as follows: Antibacterial activity against Staphylococcus aureus […]. The class given is functional. In a few lines: as §1
A further experiment concerns Escherichia coli. The experiment can be described thus: Antibacterial activity against Escherichia coli ATCC 11775. It counts as functional. To be noted: DSM 30083 = JCM 1649 = ATCC 11775. In a few lines:
as §1

This is an account of results in ChEMBL document CHEMBL4251723, “Antibacterial Dimeric Acylphloroglucinols from Hypericum japonicum” (J Nat Prod, 2018).

Converted amounts (≈) assume the structure as drawn.

Take `C=C(CCC=C(C)C)C(O)Cc1c(O)c(CC2=C(O)C(C)(C)C(O)=C(C(=O)C(C)CC)C2=O)c(O)c(C(=O)C(C)C)c1O` (centres undefined): the MIC worked out at 0.8 µM (≈ 0.479 µg/mL) in the experiment with Salmonella typhimurium, 0.8 µM (≈ 0.479 µg/mL) with Enterococcus faecalis, 3.3 µM (≈ 1.98 µg/mL) with Staphylococcus aureus and 0.8 µM (≈ 0.479 µg/mL) against Escherichia coli. Besides, the IC50 in experiment [1] is 14.5 µM.

Take `CC(C)=CCC[C@]1(C)Oc2c(c(O)c(CC3=C(O)C(C)(C)C(O)=C(C(=O)C(C)C)C3=O)c(O)c2C(=O)C(C)C)C[C@H]1O`: the MIC in the experiment with Salmonella typhimurium came to 5.4 µM (≈ 3.16 µg/mL); with Enterococcus faecalis, 10.7 µM (≈ 6.26 µg/mL); in the experiment on Staphylococcus aureus, 85.6 µM (≈ 50.1 µg/mL); in the experiment on Escherichia coli it was 21.4 µM (≈ 12.5 µg/mL).

In the case of `CCC(C)C(=O)C1=C(O)C(C)(C)C(O)=C(Cc2c(O)cc(OCC=C(C)C)c(C(=O)c3ccccc3)c2O)C1=O` (centres undefined), the minimal inhibitory concentration (MIC) against Salmonella typhimurium stood at 0.9 µM (≈ 0.494 µg/mL); in the experiment with Enterococcus faecalis, 1.8 µM (≈ 0.988 µg/mL); in the experiment with Staphylococcus aureus it was 1.8 µM (≈ 0.988 µg/mL); with Escherichia coli, 1.8 µM (≈ 0.988 µg/mL).

On to `CC(C)=CCC/C(C)=C/Cc1c(O)c(CC2=C(O)C(C)(C)C(O)=C(C(=O)C(C)C)C2=O)c(O)c(C(=O)C(C)C)c1O`, for which the MIC against Salmonella typhimurium was 1.8 µM (≈ 1.02 µg/mL); in the experiment on Enterococcus faecalis, 1.8 µM (≈ 1.02 µg/mL); with Staphylococcus aureus it was 1.8 µM (≈ 1.02 µg/mL); with Escherichia coli, 0.9 µM (≈ 0.512 µg/mL).

Turning to `C=C(CCC=C(C)C)C(O)Cc1c(O)c(CC2=C(O)C(C)(C)C(O)=C(C(=O)C(C)C)C2=O)c(O)c(C(=O)C(C)C)c1O` (centres undefined), the MIC against Salmonella typhimurium is 0.9 µM (≈ 0.526 µg/mL); with Enterococcus faecalis, 0.9 µM (≈ 0.526 µg/mL); in the experiment on Staphylococcus aureus it was 1.7 µM (≈ 0.994 µg/mL); against Escherichia coli, 0.9 µM (≈ 0.526 µg/mL).

For the compound `CC(C)=CCOc1cc(O)c(CC2=C(O)C(C)(C)C(O)=C(C(=O)C(C)C)C2=O)c(O)c1C(=O)c1ccccc1`, the minimum inhibitory concentration (MIC) was 0.9 µM (≈ 0.481 µg/mL) in the experiment on Salmonella typhimurium, 1.9 µM (≈ 1.02 µg/mL) with Enterococcus faecalis, 1.9 µM (≈ 1.02 µg/mL) against Staphylococcus aureus and 1.9 µM (≈ 1.02 µg/mL) against Escherichia coli.

As to `CCC(C)C(=O)C1=C(O)C(C)(C)C(O)=C(Cc2c(O)c(C/C=C(\C)CCC=C(C)C)c(O)c(C(=O)C(C)C)c2O)C1=O` (centres undefined), the minimal inhibitory concentration (MIC) was 1.7 µM (≈ 0.991 µg/mL) against Salmonella typhimurium, 1.7 µM (≈ 0.991 µg/mL) in the experiment on Enterococcus faecalis, 3.4 µM (≈ 1.98 µg/mL) in the experiment with Staphylococcus aureus and 0.9 µM (≈ 0.524 µg/mL) in the experiment on Escherichia coli. In addition, in experiment [1], the IC50 amounted to 8.3 µM.

In the case of `CO/N=C(\C(=O)N[C@@H]1C(=O)N2C(C(=O)O)=C(COC(C)=O)CS[C@H]12)c1csc(N)n1` [CEFOTAXIME SODIUM], the minimum inhibitory concentration (MIC) was 3.3 µM against Salmonella typhimurium, 0.4 µM in the experiment on Enterococcus faecalis, 3.3 µM in the experiment with Staphylococcus aureus and 0.4 µM with Escherichia coli.
